Laboratory results published in ChEMBL document CHEMBL1955781, “Structure-activity relationship study of selective benzimidazole-based inhibitors of Cryptosporidium parvum IMPDH” (Bioorg Med Chem Lett, 2012).

Tests used:
Cryptosporidium parvum [1] = experiment: Antiparasitic activity against Cryptosporidium parvum infection model; type: functional, organism-based
[2] = target: Inosine-5'-monophosphate dehydrogenase 2 (Homo sapiens, UniProt P12268); experiment: Inhibition of human IMPDH2
Toxoplasma gondii [3] = experiment: Antiparasitic activity against hypoxanthine-guanine-xanthine phosphoribosyltransferase gene knock out Toxoplasma gondii expressing Cryptosporidium parvum IMPDH infected in human foreskin fibroblasts assessed as parasite proliferation by fluorescence assay; type: functional, organism-based
Method in brief: (§1)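 T. gondii strains carrying a yellow fluorescent protein reporter, grown in hTERT-immortalized human foreskin fibroblasts. Parasite proliferation is followed by fluorescence. Because the parasites grow in the host fibroblasts, the read-out also reflects host cell toxicity.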

Toxoplasma gondii [4] = experiment: Antiparasitic activity against wild type Toxoplasma gondii expressing endogenous IMPDH infected in human foreskin fibroblasts assessed as inhibition of parasite proliferation by fluorescence assay; type: functional, organism-based; method in brief: as §1
[5] = target: T1, Inosine-5'-monophosphate dehydrogenase (Cryptosporidium parvum, UniProt Q8T6T2); experiment: Inhibition of recombinant Cryptosporidium parvum IMPDH expressed in Escherichia coli assessed as NADH production preincubated for 5 mins by fluorescence assay
T1 sequence (Q8T6T2 whole entry): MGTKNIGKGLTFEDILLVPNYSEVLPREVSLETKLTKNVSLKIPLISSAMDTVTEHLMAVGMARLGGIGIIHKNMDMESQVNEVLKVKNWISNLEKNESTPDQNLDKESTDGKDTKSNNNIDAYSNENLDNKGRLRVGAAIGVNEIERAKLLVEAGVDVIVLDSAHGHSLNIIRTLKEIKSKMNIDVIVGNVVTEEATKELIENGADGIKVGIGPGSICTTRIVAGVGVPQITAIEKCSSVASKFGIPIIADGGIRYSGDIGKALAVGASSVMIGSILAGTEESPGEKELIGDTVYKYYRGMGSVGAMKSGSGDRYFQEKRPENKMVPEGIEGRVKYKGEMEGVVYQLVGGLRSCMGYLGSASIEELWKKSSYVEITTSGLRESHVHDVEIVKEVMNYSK
Method in brief: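 Enzyme activity was tracked as NADH production across varying inhibitor concentrations. Values are the mean of three independent determinations unless otherwise flagged.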

[6] = target: T1, Inosine-5'-monophosphate dehydrogenase; experiment: Inhibition of recombinant Cryptosporidium parvum IMPDH expressed in Escherichia coli assessed as NADH production preincubated for 5 mins by fluorescence assay in presence of bovine serum albumin
Method in brief: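 NADH production was followed at varying inhibitor concentrations, with 0.05% fatty-acid-free bovine serum albumin added to gauge non-specific binding. Values are the mean of three independent determinations unless otherwise flagged.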

Toxoplasma gondii [7] = experiment: Selectivity ratio of EC50 for wild type Toxoplasma gondii expressing endogenous IMPDH to EC50 for hypoxanthine-guanine-xanthine phosphoribosyltransferase gene knock out Toxoplasma gondii expressing Cryptosporidium parvum IMPDH; type: functional
Cryptosporidium parvum [8] = experiment: Ratio of paromomycin EC50 to compound EC50 for Cryptosporidium parvum infection model; type: functional
[9] = target: Inosine-5'-monophosphate dehydrogenase 1 (Homo sapiens, UniProt P20839); experiment: Inhibition of human IMPDH1
Cryptosporidium parvum [10] = experiment: Antiparasitic activity against Cryptosporidium parvum infection model at 0.8 uM; type: functional; conditions: read-out: GI

Sequence of Inosine-5'-monophosphate dehydrogenase 1 (P20839 whole entry): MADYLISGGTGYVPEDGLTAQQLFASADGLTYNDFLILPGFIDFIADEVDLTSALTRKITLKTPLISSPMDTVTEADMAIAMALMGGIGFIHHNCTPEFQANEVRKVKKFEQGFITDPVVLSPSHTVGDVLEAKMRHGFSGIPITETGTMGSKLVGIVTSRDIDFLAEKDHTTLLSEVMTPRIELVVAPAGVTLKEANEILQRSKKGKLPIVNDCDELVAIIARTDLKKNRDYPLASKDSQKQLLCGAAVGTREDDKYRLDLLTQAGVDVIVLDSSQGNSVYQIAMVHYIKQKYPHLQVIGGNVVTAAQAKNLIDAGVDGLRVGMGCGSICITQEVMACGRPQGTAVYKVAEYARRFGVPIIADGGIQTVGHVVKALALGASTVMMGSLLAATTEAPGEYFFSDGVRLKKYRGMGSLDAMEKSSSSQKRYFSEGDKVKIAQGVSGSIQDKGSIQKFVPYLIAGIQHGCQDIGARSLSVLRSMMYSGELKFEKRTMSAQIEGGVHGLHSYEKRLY

| Compound | IC50 [2] | IC50 [5] | IC50 [6] | also measured |
| --- | --- | --- | --- | --- |
| O=C(Cn1c(-c2nccs2)nc2ccccc21)Nc1ccc(Br)cc1 | > 5000 nM | 28 nM | 27 nM | EC50 (Cryptosporidium parvum [1]): 700 nM; EC50 (Toxoplasma gondii [3]): 300 nM; EC50 (Toxoplasma gondii [4]): > 23000 nM |
| O=C(Cn1c(-c2cscn2)nc2ccccc21)Nc1ccc2ccccc2c1 | > 5000 nM | 7 nM | 20 nM | EC50 (Cryptosporidium parvum [1]): 900 nM; EC50 (Toxoplasma gondii [3]): 600 nM; Ratio EC50 (Toxoplasma gondii [7]): 9; EC50 (Toxoplasma gondii [4]): 5000 nM; Ratio EC50 (Cryptosporidium parvum [8]): 2 |
| O=C(Cn1c(-c2cscn2)nc2ccccc21)Nc1ccc(F)cc1 | > 5000 nM | 900 nM |  |  |
| O=C(Cn1c(-c2cscn2)nc2ccccc21)Nc1ccc(C(F)(F)F)cc1 | > 5000 nM | 220 nM | 330 nM |  |
| O=C(Cn1c(-c2cscn2)nc2ccccc21)Nc1ccc(Cl)c2ccccc12 | > 5000 nM | 5000 nM |  |  |
| CC(C(=O)Nc1ccc(Cl)cc1)n1c(-c2cscn2)nc2ccccc21 (stereo unspecified) | > 5000 nM | 60 nM | 80 nM |  |
| CC(C)C(C(=O)Nc1ccc(Cl)cc1)n1c(-c2cscn2)nc2ccccc21 (stereo unspecified) | > 5000 nM | 5000 nM |  |  |
| CC(C(=O)Nc1ccc(Cl)cc1)n1c(-c2nccs2)nc2ccccc21 (stereo unspecified) | > 5000 nM | 23 nM | 30 nM |  |
| O=C(Cn1c(-c2nccs2)nc2ccccc21)Nc1ccc(Cl)c(Cl)c1 | > 5000 nM | 18 nM | 50 nM | EC50 (Cryptosporidium parvum [1]): 1700 nM; EC50 (Toxoplasma gondii [3]): 700 nM; Ratio EC50 (Toxoplasma gondii [7]): 5; EC50 (Toxoplasma gondii [4]): 3000 nM; Ratio EC50 (Cryptosporidium parvum [8]): 2 |
| O=C(Cn1c(-c2nccs2)nc2ccccc21)Nc1ccc2ccccc2c1 | > 5000 nM | 8 nM | 20 nM | EC50 (Cryptosporidium parvum [1]): < 800 nM; EC50 (Toxoplasma gondii [3]): 500 nM; Ratio EC50 (Toxoplasma gondii [7]): 30; inhibition of growth at 0.8 µM (Cryptosporidium parvum [10]): 80%; EC50 (Toxoplasma gondii [4]): 17000 nM; Ratio EC50 (Cryptosporidium parvum [8]): 2 |
| O=C(Cn1c(-c2cncs2)nc2ccccc21)Nc1ccc(Cl)cc1 | > 5000 nM | 35 nM | 60 nM |  |
| O=C(Cn1c(-c2cccs2)nc2ccccc21)Nc1ccc(Cl)cc1 | > 5000 nM | 20 nM | 60 nM |  |
| Cn1cc(-c2nc3ccccc3n2CC(=O)Nc2ccc(Cl)cc2)cn1 | > 5000 nM | 35 nM | 42 nM |  |
| O=C(Cn1c(-c2ccccn2)nc2ccccc21)Nc1ccc(Cl)cc1 | > 5000 nM | 43 nM | 90 nM |  |
| O=C(Cn1c(-c2ccccn2)nc2ccccc21)Nc1ccc2ccccc2c1 | > 5000 nM |  | 14 nM | EC50 (Toxoplasma gondii [3]): 300 nM; EC50 (Toxoplasma gondii [4]): 2700 nM |
| N#Cc1cc(NC(=O)Cn2c(-c3ccccn3)nc3ccccc32)ccc1Cl | > 5000 nM | 22 nM | 40 nM |  |
| O=C(Cn1c(-c2ccc(F)cc2)nc2ccccc21)Nc1ccc(Cl)cc1 | > 5000 nM | 870 nM | 1300 nM |  |
| NC[C@@H]1O[C@H](O[C@H]2[C@@H](O)[C@H](O[C@@H]3[C@@H](O)[C@H](N)C[C@H](N)[C@H]3O[C@H]3O[C@H](CO)[C@@H](O)[C@H](O)[C@H]3N)O[C@@H]2CO)[C@H](N)[C@@H](O)[C@@H]1O [PAROMOMYCIN] |  |  |  | EC50 (Cryptosporidium parvum [1]): 65000 nM |

Continued, in another order:

| IC50 [2] | IC50 [5] | Compound | IC50 [6] | also measured |
| --- | --- | --- | --- | --- |
| > 5000 nM | 240 nM | CC(C(=O)Nc1ccc(Cl)c(Cl)c1)n1c(-c2cscn2)nc2ccccc21 (stereo unspecified) | 300 nM |  |
| > 50000 nM |  | COc1ccc(NC(=O)Cn2c(-c3cscn3)nc3ccccc32)cc1 |  | IC50 [9]: > 50000 nM |
| > 5000 nM | 120 nM | CSc1ccc(NC(=O)Cn2c(-c3cscn3)nc3ccccc32)cc1 | 69 nM |  |
| > 5000 nM | 5000 nM | CC(C)c1ccc(NC(=O)Cn2c(-c3cscn3)nc3ccccc32)cc1 |  |  |
| > 5000 nM | 370 nM | N#Cc1ccc(NC(=O)Cn2c(-c3cscn3)nc3ccccc32)cc1 |  |  |
| > 5000 nM | 60 nM | O=C(Cn1c(-c2cscn2)nc2ccccc21)Nc1ccc(Br)cc1 |  |  |
| > 5000 nM | 5000 nM | CS(=O)(=O)c1ccc(NC(=O)Cn2c(-c3cscn3)nc3ccccc32)cc1 |  |  |
| > 5000 nM | 140 nM | O=C(Cn1c(-c2cscn2)nc2ccccc21)Nc1ccc(OC(F)(F)F)cc1 |  |  |
| > 5000 nM | 5000 nM | O=C(Cn1c(-c2cscn2)nc2ccccc21)Nc1ccccc1Cl |  |  |
| > 5000 nM | 490 nM | O=C(Cn1c(-c2cscn2)nc2ccccc21)Nc1cccc(Cl)c1 | 1430 nM |  |
| > 5000 nM | 30 nM | O=C(Cn1c(-c2cscn2)nc2ccccc21)Nc1ccc(Cl)c(Cl)c1 | 90 nM |  |
| > 5000 nM | 30 nM | N#Cc1cc(NC(=O)Cn2c(-c3cscn3)nc3ccccc32)ccc1Cl | 60 nM |  |
| > 5000 nM |  | O=C(Cn1c(-c2cscn2)nc2ccccc21)NCc1ccc(Cl)cc1 |  |  |
| > 5000 nM | 30 nM | O=C(Cn1c(-c2nccs2)nc2ccccc21)Nc1ccc(Cl)cc1 | 50 nM |  |
| > 5000 nM | 22 nM | O=C(Cn1c(-c2ccccn2)nc2ccccc21)Nc1ccc(Cl)c(Cl)c1 | 40 nM |  |
| > 5000 nM | 80 nM | O=C(Cn1c(-c2ccc[nH]2)nc2ccccc21)Nc1ccc(Cl)cc1 | 120 nM |  |
| > 5000 nM | 170 nM | O=C(Cn1c(-c2ncco2)nc2ccccc21)Nc1ccc(Cl)cc1 | 230 nM |  |
| > 5000 nM | 210 nM | O=C(Cn1c(-c2ccccc2)nc2ccccc21)Nc1ccc(Cl)cc1 | 280 nM |  |
| > 5000 nM | 450 nM | O=C(Cn1c(-c2ccc(Cl)cc2)nc2ccccc21)Nc1ccc(Cl)cc1 |  |  |
| > 5000 nM | 5000 nM | Cc1nc2ccccc2n1CC(=O)Nc1ccc(Cl)cc1 |  |  |
| > 5000 nM | 120 nM | O=C(Cn1c(-c2cscn2)nc2ccccc21)Nc1ccc(Cl)cc1 | 200 nM |  |
